Reference: ChEMBL document CHEMBL1123867, “Anticonvulsant O-alkyl sulfamates. 2,3:4,5-Bis-O-(1-methylethylidene)-beta-D-fructopyranose sulfamate and related compounds” (1987)
Calls of active or inactive are those of the source.

Assays:
Mus musculus [1] = assay: Anticonvulsant activity following p.o. administration by standard maximal electroshock test in mice.; format: functional; settings: po
How it was run: (§1)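 Supramaximal electroshock: 50-mA current (60 Hz, 0.20 s) via corneal electrodes induced hind-limb tonic extension; inhibition of this component scored as activity. Mice dosed ip and/or po in aqueous solution or suspension (ca. 0.1% Tween 80, distilled water). Tested at 30, 60, 120 and 240 min (sometimes 45 min); ten mice per time point.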

Mus musculus [2] = assay: Percentage block of the hind-limb tonic-extensor seizure was determined after application of an electric shock to mice for 240 min followed by 100 mg/kg intraperitoneal dose; format: functional; how it was run: as §1
Mus musculus [3] = assay: Percentage block of the hind-limb tonic-extensor seizure was determined after application of an electric shock to mice for 120 min followed by 100 mg/kg intraperitoneal dose; format: functional; how it was run: as §1
Mus musculus [4] = assay: Percentage block of the hind-limb tonic-extensor seizure was determined after application of an electric shock to mice for 240 min followed by 200 mg/kg peroral dose; format: functional; settings: route oral; how it was run: as §1
Mus musculus [5] = assay: Percentage block of the hind-limb tonic-extensor seizure was determined after application of an electric shock to mice for 120 min followed by 200 mg/kg peroral dose; format: functional; settings: route oral; how it was run: as §1
Mus musculus [6] = assay: Percentage block of the hind-limb tonic-extensor seizure was determined after application of an electric shock to mice for 30 min followed by 200 mg/kg peroral dose; format: functional; settings: route oral; how it was run: as §1
Mus musculus [7] = assay: Anticonvulsant activity by using a standard maximal electroshock test (MES) in mice, by intraperitoneal administration of the compound; format: functional; settings: ip; how it was run: as §1
Mus musculus [8] = assay: Percentage block of the hind-limb tonic-extensor seizure was determined after application of an electric shock to mice for 60 min followed by 200 mg/kg peroral dose; format: functional; settings: route oral
How it was run: (§2)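 Mouse MES test: supramaximal seizure from a 50-mA current (60 Hz, 0.20-s) through corneal electrodes. […] Ten mice per time point. Compound given in aqueous solution or in suspension in ca. 0.1% Tween 80 and distilled water. Free food and water except during testing.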

Mus musculus [9] = assay: Percentage block of the hind-limb tonic-extensor seizure was determined after application of an electric shock to mice for 60 min followed by 100 mg/kg intraperitoneal dose; format: functional; how it was run: as §1
Mus musculus [10] = assay: Percentage block of the hind-limb tonic-extensor seizure was determined after application of an electric shock to mice for 30 min followed by 100 mg/kg intraperitoneal dose; format: functional; how it was run: as §1
Mus musculus [11] = assay: Anticonvulsant activity by using a standard maximal electroshock test (MES) in mice, by 100 mg/kg intraperitoneal administration of the compound; I=inactive, 0-10% block; format: functional, organism-based; parameters: dose 100 mg/kg; how it was run: as §1
Mus musculus [12] = assay: Anticonvulsant activity by using a standard maximal electroshock test (MES) in mice, by 200 mg/kg peroral administration of the compound; I=inactive, 0-10% block; format: functional, organism-based; parameters: dose 200 mg/kg; how it was run: as §1
Mus musculus [13] = assay: Anticonvulsant activity by using a standard maximal electroshock test (MES) in mice, by 100 mg/kg intraperitoneal administration of the compound; I =inactive; format: functional, organism-based; parameters: dose 100 mg/kg; how it was run: as §1
Mus musculus [14] = assay: Percentage block of the hind-limb tonic-extensor seizure was determined after application of an electric shock to mice for 60 min followed by 200 mg/kg intraperitoneal dose; format: functional; how it was run: as §2
Mus musculus [15] = assay: Percentage block of the hind-limb tonic-extensor seizure was determined after application of an electric shock to mice for 240 min followed by 400 mg/kg peroral dose; format: functional; settings: route oral; how it was run: as §1
Mus musculus [16] = assay: Percentage block of the hind-limb tonic-extensor seizure was determined after application of an electric shock to mice for 30 min followed by 200 mg/kg intraperitoneal dose; format: functional; how it was run: as §1
Mus musculus [17] = assay: Percentage block of the hind-limb tonic-extensor seizure was determined after application of an electric shock to mice for 120 min followed by 200 mg/kg intraperitoneal dose; format: functional; how it was run: as §1
Mus musculus [18] = assay: Percentage block of the hind-limb tonic-extensor seizure was determined after application of an electric shock to mice for 60 min followed by 400 mg/kg peroral dose; format: functional; settings: route oral; how it was run: as §2
Mus musculus [19] = assay: Percentage block of the hind-limb tonic-extensor seizure was determined after application of an electric shock to mice for 240 min followed by 200 mg/kg intraperitoneal dose; format: functional; how it was run: as §1
Mus musculus [20] = assay: Percentage block of the hind-limb tonic-extensor seizure was determined after application of an electric shock to mice for 120 min followed by 400 mg/kg peroral dose; format: functional; settings: route oral; how it was run: as §1
Mus musculus [21] = assay: Percentage block of the hind-limb tonic-extensor seizure was determined after application of an electric shock to mice for 30 min followed by 400 mg/kg peroral dose; format: functional; settings: route oral; how it was run: as §1
Mus musculus [22] = assay: Anticonvulsant activity by using a standard maximal electroshock test (MEST) in mice, by 100 mg/kg intraperitoneal administration of the compound; I=inactive; format: functional, organism-based; parameters: dose 100 mg/kg
How it was run: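 Threshold electroshock: 8-mA current (60 Hz, 0.25 s) via ear-clip electrodes, the CS97 in these mice, induced hind-limb tonic extension; inhibition scored as activity. Mice given drug intraperitoneally in aqueous solution or suspension (ca. 0.1% Tween 80, distilled water). Tested at 30 min, sometimes also 240 min; ten mice per time point.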

Mus musculus [23] = assay: Anticonvulsant activity by using a standard maximal electroshock test (MES) in mice, by 400 mg/kg peroral administration of the compound; I=inactive, 0-10% block; format: functional, organism-based; parameters: dose 400 mg/kg; how it was run: as §1
Mus musculus [24] = assay: Anticonvulsant activity by using a standard maximal electroshock test (MES) in mice, by 200 mg/kg intraperitoneal administration of the compound; I=inactive, 0-10% block; format: functional, organism-based; parameters: dose 200 mg/kg; how it was run: as §1
Mus musculus [25] = assay: Anticonvulsant activity by using a standard maximal electroshock test (MES) in mice, by 100 mg/kg intraperitoneal administration; i=inactive; format: functional, organism-based; parameters: dose 100 mg/kg; how it was run: as §1

Row | Compound | ED50 (Mus musculus [1]) [mg/kg] | Block (Mus musculus [2]) [%] | Block (Mus musculus [3]) [%] | Block (Mus musculus [4]) [%] | Block (Mus musculus [5]) [%] | Block (Mus musculus [6]) [%] | ED50 (Mus musculus [7]) [mg/kg] | Block (Mus musculus [8]) [%] | Block (Mus musculus [9]) [%] | Block (Mus musculus [10]) [%] | also measured
1 | NS(=O)(=O)OCC1COc2ccccc2O1 (stereo not drawn) | 118 | 0 | 30 | 80 | 80 | 100 | ~100 | 100 | 60 | – | –
2 | CN(C)S(=O)(=O)OC[C@@]12OC[C@H]3OC(C)(C)OC3C1OC(C)(C)O2 (stereo partly drawn) | > 200 | 30 | 50 | 80 | 80 | 30 | > 100 | 40 | 30 | 30 | –
3 | CC1(C)OC2C3OC(C)(C)O[C@]3(COS(=O)(=O)Nc3ccccc3)OC[C@H]2O1 (stereo partly drawn) | – | 0 | 0 | 0 | 0 | 0 | – | 0 | 0 | 0 | ED50 (Mus musculus [11]): inactive; ED50 (Mus musculus [12]): inactive
4 | CC1(C)OC2C(OS(N)(=O)=O)C3(COC(C)(C)O3)OC[C@H]2O1 (stereo partly drawn) | – | – | – | – | – | – | – | – | – | – | ED50 (Mus musculus [13]): inactive
5 | CC1(COS(N)(=O)=O)CCCCC1 | ~400 | – | – | – | – | – | 270 | – | – | – | Block (Mus musculus [14]): 30%; Block (Mus musculus [15]): 30%; Block (Mus musculus [16]): 30%; Block (Mus musculus [17]): 20%; Block (Mus musculus [18]): 40%; Block (Mus musculus [19]): 20%; Block (Mus musculus [20]): 80%; Block (Mus musculus [21]): 50%
6 | CC1(C)OC2C3OC(C)(C)O[C@]3(COC(N)=O)OC[C@H]2O1 (stereo partly drawn) | – | – | – | – | – | – | – | – | – | – | ED50 (Mus musculus [22]): inactive
7 | CC1(C)OC2C3OC4(CCCCC4)O[C@@H]3CO[C@@]2(COS(N)(=O)=O)O1 (stereo partly drawn) | > 400 | 0 | 0 | 20 | 20 | 10 | – | 0 | 0 | 0 | ED50 (Mus musculus [11]): inactive
8 | CC1(C)OC2C3OC(C)(C)O[C@]3(COC(=O)Nc3ccccc3)OC[C@H]2O1 (stereo partly drawn) | – | – | – | – | – | – | – | – | – | – | ED50 (Mus musculus [23]): inactive; ED50 (Mus musculus [24]): inactive; Block (Mus musculus [14]): 0%; ED50 (Mus musculus [25]): inactive; Block (Mus musculus [15]): 0%; Block (Mus musculus [16]): 0%; Block (Mus musculus [17]): 0%; Block (Mus musculus [18]): 0%; Block (Mus musculus [19]): 0%; Block (Mus musculus [20]): 0%; Block (Mus musculus [21]): 0%
9 | CC1(C)O[C@@H]2CO[C@@]3(COS(=O)(=O)N=[N+]=[N-])OC(C)(C)OC3[C@@H]2O1 (stereo partly drawn) | ~200 | 30 | 50 | 100 | 70 | 30 | > 100 | 50 | 40 | 20 | –
10 | CC1(C)OCC(COS(N)(=O)=O)O1 (stereo not drawn) | ~75 | 70 | 90 | 100 | 100 | 70 | ~100 | 90 | 70 | 50 | –
11 | CC(=O)Nc1nnc(S(N)(=O)=O)s1 [ACETAZOLAMIDE] | 45 | – | – | – | – | – | – | – | – | – | –
